Source: ChEMBL document CHEMBL1123610, “Synthesis and antineoplastic activity of 1a-formyl and 1a-thioformyl derivatives of mitomycin C and 2-methylaziridine” (1987)

Assays:
P388 [1] = assay: In vivo antineoplastic activity against P388 leukemia; assay type: functional, Mus musculus
Outline: (§1)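 Murine P388 lymphocytic leukemia screen, with tumor implanted ip and drug given ip. Response is %T/C = (median survival of treated / median survival of control) × 100, reported at the optimal dose per dose in mg/kg. Mitomycin C was run concurrently. MED is the lowest mg/kg per dose that reaches the criterion %T/C.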

P388 [2] = assay: In vivo antineoplastic activity of mitomycin C sample run concurrently against P388 leukemia screen (optimal dosage); assay type: functional, Mus musculus; outline: as §1
P388 [3] = assay: In vivo antineoplastic activity against P388 leukemia screen inoculated intraperitoneally expressed as minimum effective dose; assay type: functional; details: Mus musculus, P388, ip; read-out: MED; outline: as §1
B16 [4] = assay: In vivo antineoplastic activity of mitomycin C sample run concurrently against B16 melanoma screen (optimal dosage); assay type: functional, Mus musculus
Outline: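 Murine B16 melanoma test, with tumor implanted sc and treatment given iv. Activity is %T/C = (median survival of treated / median survival of untreated control) × 100, reported at the optimal dose in mg/kg per dose. A mitomycin C sample was run alongside. MED is the minimum mg/kg per dose meeting the activity criterion for %T/C.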

B16 [5] = assay: In vivo antineoplastic activity against B16 melanoma screen inoculated subcutaneously expressed as minimum effective dose
B16 [6] = assay: In vivo antineoplastic activity against B16 melanoma screen inoculated subcutaneously. Value in parenthesis indicates the optimal dosage
B16 [7] = assay: In vivo antineoplastic activity against B16 melanoma screen inoculated intraperitoneally expressed as minimum effective dose; assay type: functional, Mus musculus
B16 [8] = assay: In vivo antineoplastic activity against B16 melanoma screen inoculated intraperitoneally. Value in parenthesis indicates the optimal dosage; assay type: functional, Mus musculus

CNC(=S)N1[C@H]2CN3C4=C(C(=O)C(N)=C(C)C4=O)[C@@H](COC(N)=O)[C@@]3(OC)[C@@H]21
T/C (P388 [1]): 95% | T/C (P388 [2]): 152%

CO[C@@]12[C@H](COC(N)=O)C3=C(C(=O)C(C)=C(N)C3=O)N1C[C@H]1[C@H]2N1C(=S)SC
T/C (P388 [1]): 122% | T/C (P388 [2]): >333%

CO[C@@]12[C@H](COC(N)=O)C3=C(C(=O)C(C)=C(N)C3=O)N1C[C@H]1[C@H]2N1C(=O)SC
T/C (P388 [1]): 132% | T/C (P388 [2]): 142% | minimal effective dose (P388 [3]): 12.8 mg/kg

COC(=O)N1[C@H]2CN3C4=C(C(=O)C(N)=C(C)C4=O)[C@@H](COC(N)=O)[C@@]3(OC)[C@@H]21
T/C (B16 [4]): 147% | T/C (P388 [1]): 194% | T/C (P388 [2]): 275% | minimal effective dose (P388 [3]): 3.2 mg/kg | MED (B16 [5]): 6.4 | T/C (B16 [6]): 165%

CNC(=O)N1[C@H]2CN3C4=C(C(=O)C(N)=C(C)C4=O)[C@@H](COC(N)=O)[C@@]3(OC)[C@@H]21
T/C (P388 [1]): 121% | T/C (P388 [2]): 142%

CO[C@@]12[C@H](COC(N)=O)C3=C(C(=O)C(C)=C(N)C3=O)N1C[C@H]1[C@H]2N1C(=O)Sc1ccccc1
T/C (B16 [4]): 147% | T/C (P388 [1]): 200% | T/C (P388 [2]): 275% | minimal effective dose (P388 [3]): 1.6 mg/kg | MED (B16 [5]): 1.6 | T/C (B16 [6]): 156%

CO[C@@]12[C@H](COC(N)=O)C3=C(C(=O)C(C)=C(N)C3=O)N1C[C@H]1[C@H]2N1/C(S)=N\c1ccccc1
T/C (P388 [1]): 127% | T/C (P388 [2]): 200% | minimal effective dose (P388 [3]): 2.56 mg/kg

CO[C@@]12[C@H](COC(N)=O)C3=C(C(=O)C(C)=C(N)C3=O)N1C[C@H]1[C@H]2N1C(=S)Oc1ccccc1
T/C (P388 [1]): 162% | T/C (P388 [2]): 152% | minimal effective dose (P388 [3]): 51.2 mg/kg

CO[C@@]12[C@H](COC(N)=O)C3=C(C(=O)C(C)=C(N)C3=O)N1C[C@H]1[C@H]2N1C(=S)Sc1ccccc1
T/C (P388 [1]): 167% | T/C (P388 [2]): 172% | minimal effective dose (P388 [3]): 12.8 mg/kg

CO[C@@]12[C@H](COC(N)=O)C3=C(C(=O)C(C)=C(N)C3=O)N1C[C@H]1[C@H]2N1C(=O)Oc1ccccc1
MED (B16 [7]): 3.2 | T/C (B16 [8]): 165% | T/C (B16 [4]): 147% | T/C (P388 [1]): 194% | T/C (P388 [2]): 275% | minimal effective dose (P388 [3]): 1.6 mg/kg

CO[C@@]12[C@H](COC(N)=O)C3=C(C(=O)C(C)=C(N)C3=O)N1C[C@H]1[C@H]2N1C(=O)Nc1ccccc1
T/C (P388 [1]): 116% | T/C (P388 [2]): 142%
